This is an account of results in ChEMBL document CHEMBL3400011, “Canthinone alkaloids are novel protein tyrosine phosphatase 1B inhibitors” (Bioorg Med Chem Lett, 2015).

The structures appear in SMILES notation.

The experiment has as its target T1, Tyrosine-protein phosphatase non-receptor type 1 (Homo sapiens) (UniProt P18031).
T1 sequence (whole entry): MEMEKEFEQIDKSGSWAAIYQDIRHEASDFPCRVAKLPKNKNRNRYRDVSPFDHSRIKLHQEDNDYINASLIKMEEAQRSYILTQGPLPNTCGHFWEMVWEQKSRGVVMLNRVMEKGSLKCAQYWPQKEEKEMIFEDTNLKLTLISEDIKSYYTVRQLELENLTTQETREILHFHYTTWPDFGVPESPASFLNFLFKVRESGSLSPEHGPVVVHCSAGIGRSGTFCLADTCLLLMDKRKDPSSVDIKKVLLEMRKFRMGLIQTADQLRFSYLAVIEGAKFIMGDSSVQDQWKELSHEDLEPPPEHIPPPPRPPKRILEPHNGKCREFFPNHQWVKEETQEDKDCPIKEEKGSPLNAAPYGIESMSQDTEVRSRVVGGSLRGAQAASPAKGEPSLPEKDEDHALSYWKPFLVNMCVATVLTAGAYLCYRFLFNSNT
Briefly: Inhibition of PTP1B (unknown origin) assessed as inhibition rate at 100 uM. A digest of the protocol: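 PTP1B enzymatic assay with RK-682 as the positive control. For the single-point screen, compounds were tested at a final 100 µM. For dose–response, inhibition was measured over a range of compound concentrations, and IC50 was obtained by regression analysis.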
The inhibition is the drop in the measured response relative to a control, in per cent. Consider `CC1NC(C(=O)O)Cc2c1[nH]c1ccccc21` (centres undefined), for which the inhibition is 21.3%.

In the case of `Cc1nccc2c1[nH]c1ccccc12`, the inhibition worked out at 7.7%.

On to `NC(=O)c1nccc2c1[nH]c1ccccc12`, for which the inhibition worked out at 20.3%.

For `Cc1c2[nH]c3ccccc3c2cc[n+]1[O-]`, the inhibition was -3%.

With `COc1cnc(C(C)=O)c2[nH]c3ccccc3c12`, the inhibition stood at 21.6%.

On to `O=c1ccc2nccc3c4c(O)cccc4n1c23`, for which the inhibition was determined as 50.6%.

For `CCc1nc(C(=O)OC)cc2c1[nH]c1ccccc12`, the inhibition was 21.2%.

Consider `COC(=O)c1cc2c([nH]c3ccccc32)c(C)n1`, for which the inhibition came to 14.3%.

Take `OCc1nccc2c1[nH]c1ccccc12`: the inhibition came to 17%.

`O=C(O)CCc1nccc2c1[nH]c1ccccc12`: the inhibition came out at 39.3%.

In the case of `COc1c(OC(C)=O)c(=O)n2c3ccccc3c3cc(OC(C)=O)nc1c32`, the inhibition turned out to be 41.7%.

In the case of `CCc1ncc(OC)c2c1[nH]c1c(O)cccc12`, the inhibition was 27.1%.

With `CCC1NC(C(=O)c2ccccc2)Cc2c1[nH]c1ccccc21` (centres undefined), the inhibition is 4.7%.

`CCn1ccc2c3n(c(=O)c(=O)c(OC)c1-3)c1ccccc21`: the inhibition is 43.6%.

As for `COC(=O)c1nccc2c1[nH]c1ccccc12`, the inhibition came out at 2.9%.

Turning to `CCCC1NC(C(=O)O)Cc2c1[nH]c1ccccc21` (centres undefined), the inhibition was 46.9%.

As for `COCCc1ncc(OC)c2c1[nH]c1c(OC)cccc12`, the inhibition was 28.6%.

Turning to `O=C(O)c1cc2c([nH]c3ccccc32)c(-c2cccc3c2OCO3)n1`, the inhibition was found to be 19.8%.

`COc1c(O)c2nccc3c4ccccc4n(c1=O)c23`: the inhibition was 55.9%.

`COCc1nccc2c1[nH]c1ccccc12`: the inhibition came out at 27.4%.

With `CCc1c2[nH]c3ccccc3c2cc[n+]1[O-]`, the inhibition came out at 4.3%.

With `COc1c(OC)c2c3c(cc[n+]2[O-])c2ccccc2n3c1=O`, the inhibition is 14.8%.

On to `COc1cccc2c1[nH]c1c(CCn3ccc4c5n(c(=O)c(=O)cc3-5)c3ccccc43)ncc(OC)c12`, for which the inhibition worked out at 48.5%.

In the case of `CCn1ccc2c3n(c(=O)c(=O)cc1-3)c1ccccc21`, the inhibition worked out at 63.4%.

As for `O=C(O)c1nccc2c1[nH]c1ccccc12`, the inhibition turned out to be 28.5%.

Regarding `O=c1ccc2nccc3c4ccccc4n1c23`, the inhibition was 15.3%.

In the case of `CC(=O)c1nccc2c1[nH]c1ccccc12`, the inhibition turned out to be 25.1%.

As to `COc1c(OC(C)=O)c(=O)n2c3ccccc3c3ccnc1c32`, the inhibition was determined as 68.8%.

In the case of `C(=C\c1nccc2c1[nH]c1ccccc12)/c1ccccc1`, the inhibition worked out at 15%.

Regarding `COC(=O)/C=C/C(=O)c1ncc(OC)c2c1[nH]c1c(OC)cccc12`, the inhibition was 21%.

`COc1c(O)c(=O)n2c3ccccc3c3ccnc1c32`: the inhibition amounted to 42.8%.

In the case of `COc1cnc(CCn2ccc3c4n(c(=O)c(=O)cc2-4)c2ccccc32)c2c1c1ccccc1n2OC`, the inhibition was found to be 43.9%.

Take `O=c1ccc2c3c(cc[n+]2[O-])c2ccccc2n13`: the inhibition was 50.9%.

With `COc1cnc(C(O)CO)c2[nH]c3ccccc3c12` (centres undefined), the inhibition is 10.5%.

For the molecule `CCC1NC(C(=O)O)Cc2c1[nH]c1ccccc21` (centres undefined), the inhibition is 20.8%.

Take `O=C1NC(=O)c2[nH]c3ccccc3c2C1=O`: the inhibition is 80.7%.

`COc1cnc2ccc(=O)n3c4ccccc4c1c23`: the inhibition stood at 23.7%.

On to `Cn1c(=O)cc2c3ccccc3n3c(=O)ccc1c23`, for which the inhibition turned out to be 33.6%.

For the molecule `CCc1nccc2c1[nH]c1ccccc12`, the inhibition came to 30.2%.

As for `COc1cccc2c1[nH]c1c(C(=O)CCC(=O)c3ncc(OC)c4c3[nH]c3c(OC)cccc34)ncc(OC)c12`, the inhibition stood at 43.8%.

`CC(C)C1NC(C(=O)O)Cc2c1[nH]c1ccccc21` (centres undefined): the inhibition came out at 11.3%.

As to `COc1c(O)c2nccc3c4cc(O)ccc4n(c1=O)c23`, the inhibition amounted to 30.5%.

As for `COC(=O)c1cc2c(cn1)[nH]c1ccccc12`, the inhibition worked out at 23%.

Take `CCCCn1ccc2c3n(c(=O)c(=O)cc1-3)c1ccccc21`: the inhibition was 42%.

Consider `COc1c(O)c(=O)n2c3ccccc3c3cc(=O)n(C)c1c32`, for which the inhibition was 26.3%.

For `CCc1ncc(OC)c2c1[nH]c1ccccc12`, the inhibition turned out to be 16.1%.

With `COc1cnc(C(=O)CC(CO)c2ncc(OC)c3c2[nH]c2ccccc23)c2[nH]c3ccccc3c12` (centres undefined), the inhibition came to 33%.

As for `Cc1nc(C(=O)O)cc2c1[nH]c1ccccc12`, the inhibition was determined as 18.2%.

For the molecule `CCCCn1ccc2c3n(c(=O)c(=O)c(OC)c1-3)c1ccccc21`, the inhibition is 11.7%.

As for `COn1c(=O)cc2c3ccccc3n3c(=O)ccc1c23`, the inhibition is 31.2%.

`COc1cccc2c1[nH]c1c(CCC(OC)C(=O)c3nccc4c3[nH]c3ccccc34)ncc(OC)c12` (centres undefined): the inhibition turned out to be 44.1%.

Take `COc1c(OC)c2nc(O)cc3c4ccccc4n(c1=O)c23`: the inhibition came out at 81.9%.

For `C=Cc1ncc(OC)c2c1[nH]c1c(OC)cccc12`, the inhibition is 40.3%.

Take `O=c1c(CO)cc2nccc3c4ccccc4n1c23`: the inhibition was 33.8%.

`COc1c(OC)c2c3c(cc(=O)n2C)c2ccccc2n3c1=O`: the inhibition was 34.4%.

As for `COC(=O)C1Cc2c([nH]c3ccccc23)CN1` (centres undefined), the inhibition came out at 21.3%.

Take `CCCC1NC(C(=O)OC)Cc2c1[nH]c1ccccc21` (centres undefined): the inhibition was determined as 7.9%.

On to `C=Cc1ncc(OC)c2c3ccccc3n(OC)c12`, for which the inhibition amounted to 33.5%.

For `Oc1nccc2c1[nH]c1ccccc12`, the inhibition turned out to be 8.5%.

As for `O=Cc1nccc2c1[nH]c1ccccc12`, the inhibition is 9.8%.

With `CCn1ccc2c3n(c(=O)c(=O)cc1-3)c1cc(OC)ccc21`, the inhibition stood at 59.4%.

For `O=C(O)C1Cc2c([nH]c3ccccc23)CN1` (centres undefined), the inhibition was determined as 26%.

Consider `COc1ccc2c3ccnc4ccc(=O)n(c2c1)c43`, for which the inhibition is 34.9%.

On to `COc1c(OC)c2nccc3c4ccccc4n(c1=O)c23`, for which the inhibition was found to be 26.5%.

As for `COCc1c2[nH]c3ccccc3c2cc[n+]1[O-]`, the inhibition is 59%.

On to `O=c1c(O)cc2nccc3c4ccccc4n1c23`, for which the inhibition amounted to 84.7%.

In the case of `COc1c2n(C)ccc3c-2n(c(=O)c1=O)c1ccccc31`, the inhibition came out at 76.6%.

Regarding `CCOC(=O)c1nccc2c1[nH]c1ccccc12`, the inhibition was determined as 26.9%.

Turning to `COc1cnc(C(OC)OC(C)=O)c2[nH]c3ccccc3c12` (centres undefined), the inhibition was 11.6%.
